Test results from ChEMBL document CHEMBL1154040, “Synthesis and evaluation of novel F-18 labeled fluoroarylvaline derivatives: potential PET imaging agents for tumor detection” (Bioorg Med Chem Lett, 2009).

Columns and labels:
Liver [1] = experiment: Biodistribution in S180 tumor-bearing KM mouse liver assessed per gram of tissue at 240 to 370 kBq, iv after 60 mins; format: ADME, organism-based; settings: in vivo, 1 h
Spleen [2] = experiment: Biodistribution in S180 tumor-bearing KM mouse spleen assessed per gram of tissue at 240 to 370 kBq, iv after 15 mins; format: ADME, organism-based; settings: in vivo, 0.25 h
Brain = experiment: Biodistribution in S180 tumor-bearing KM mouse brain assessed per gram of tissue at 240 to 370 kBq, iv after 60 mins; format: ADME, organism-based; settings: in vivo, 1 h
[3] = Ratio of drug level in S180 tumor to muscleKM mouse at 240 to 370 kBq, iv after 60 mins; format: ADME, organism-based, KM; settings: in vivo, 1 h
Spleen [4] = experiment: Biodistribution in S180 tumor-bearing KM mouse spleen assessed per gram of tissue at 240 to 370 kBq, iv after 5 mins; format: ADME, organism-based; settings: in vivo
Liver [5] = experiment: Biodistribution in S180 tumor-bearing KM mouse liver assessed per gram of tissue weight at 240 to 370 kBq, iv after 15 mins; format: ADME, organism-based; settings: in vivo, 0.25 h
Spleen [6] = experiment: Biodistribution in S180 tumor-bearing KM mouse spleen assessed per gram of tissue at 240 to 370 kBq, iv after 60 mins; format: ADME, organism-based; settings: in vivo, 1 h
Muscle tissue = experiment: Biodistribution in S180 tumor-bearing KM mouse muscle assessed per gram of tissue at 240 to 370 kBq, iv after 60 mins; format: ADME, organism-based; settings: in vivo, 1 h
Heart = experiment: Biodistribution in S180 tumor-bearing KM mouse heart assessed per gram of tissue weight at 240 to 370 kBq, iv after 120 mins; format: ADME, organism-based; settings: in vivo, 2 h
Liver [7] = experiment: Biodistribution in S180 tumor-bearing KM mouse liver assessed per gram of tissue weight at 240 to 370 kBq, iv after 5 mins; format: ADME, organism-based; settings: in vivo
Kidney [8] = experiment: Biodistribution in S180 tumor-bearing KM mouse kidney assessed per gram of tissue at 240 to 370 kBq, iv after 120 mins; format: ADME, organism-based; settings: in vivo, 2 h
Spleen [9] = experiment: Biodistribution in S180 tumor-bearing KM mouse spleen assessed per gram of tissue at 240 to 370 kBq, iv after 30 mins; format: ADME, organism-based; settings: in vivo, 0.5 h
Kidney [10] = experiment: Biodistribution in S180 tumor-bearing KM mouse kidney assessed per gram of tissue at 240 to 370 kBq, iv after 5 mins; format: ADME, organism-based; settings: in vivo
Blood [11] = experiment: Biodistribution in S180 tumor-bearing KM mouse blood assessed per gram of tissue weight at 240 to 370 kBq, iv after 15 mins; format: ADME, organism-based; settings: in vivo, 0.25 h
[12] = Ratio of drug level in S180 tumor to muscleKM mouse at 240 to 370 kBq, iv after 5 mins; format: ADME, organism-based, KM; settings: in vivo
Blood [13] = experiment: Biodistribution in S180 tumor-bearing KM mouse blood assessed per gram of tissue weight at 240 to 370 kBq, iv after 120 mins; format: ADME, organism-based; settings: in vivo, 2 h
Femur [14] = experiment: Biodistribution in S180 tumor-bearing KM mouse femur assessed per gram of tissue at 240 to 370 kBq, iv after 30 mins; format: ADME, organism-based; settings: in vivo, 0.5 h
Summary of the method: (§1)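 Female KM mice (20 ± 2 g) were used 14–18 days after inoculation of 5 × 10^6 S 180 tumor cells. The ¹⁸F tracer in saline was injected into the tail vein of awake mice. Mice were killed at 5, 15, 30, 60 or 120 min, and the femur was removed, weighed and gamma-counted. Results are background-corrected %ID/g, mean ± SD, n = 4.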

Blood [15] = experiment: Stability in tumor bearing KM mouse blood after 30 mins at 4 MBq, iv; format: ADME, tissue-based; settings: 0.5 h
Summary of the method: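 Blood from tumor-bearing mice was collected after tracer injection and centrifuged at once for 5 min at 13,200 rpm. Supernatants from both centrifugation steps were combined, loaded onto a C18 Sep-Pak cartridge, washed with 2 ml water, then eluted.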

Femur [16] = experiment: Biodistribution in S180 tumor-bearing KM mouse femur assessed per gram of tissue at 240 to 370 kBq, iv after 60 mins; format: ADME, organism-based; settings: in vivo, 1 h; summary of the method: as §1
[17] = Ratio of drug level in S180 tumor to blood in KM mouse at 240 to 370 kBq, iv after 30mins; format: ADME, organism-based; settings: tumour, 0.5 h
Femur [18] = experiment: Biodistribution in S180 tumor-bearing KM mouse femur assessed per gram of tissue at 240 to 370 kBq, iv after 5 mins; format: ADME, organism-based; settings: in vivo; summary of the method: as §1
Femur [19] = experiment: Biodistribution in S180 tumor-bearing KM mouse femur assessed per gram of tissue at 240 to 370 kBq, iv after 120 mins; format: ADME, organism-based; settings: in vivo, 2 h; summary of the method: as §1
Femur [20] = experiment: Biodistribution in S180 tumor-bearing KM mouse femur assessed per gram of tissue at 240 to 370 kBq, iv after 15 mins; format: ADME, organism-based; settings: in vivo, 0.25 h; summary of the method: as §1

SMILES | Drug uptake (Liver [1]) [%ID] | Drug uptake (Spleen [2]) [%ID] | Drug uptake (Brain) [%ID] | tumor/muscle ratio [3] | Drug uptake (Spleen [4]) [%ID] | Drug uptake (Liver [5]) [%ID] | Drug uptake (Spleen [6]) [%ID] | Drug uptake (Muscle tissue) [%ID] | Drug uptake (Heart) [%ID] | Drug uptake (Liver [7]) [%ID] | Drug uptake (Kidney [8]) [%ID] | Drug uptake (Spleen [9]) [%ID] | Drug uptake (Kidney [10]) [%ID] | Drug uptake (Blood [11]) [%ID] | tumor/muscle ratio [12] | Drug uptake (Blood [13]) [%ID] | Drug uptake (Femur [14]) [%ID] | Stability (Blood [15]) | Drug uptake (Femur [16]) [%ID] | tumor/blood ratio [17] | other results
OC[C@H]1O[C@@H](O)[C@H]([18F])[C@@H](O)[C@@H]1O [FLUDEOXYGLUCOSE-F18] | 0.22 | 0.95 | 2.11 | 2.23 | 1.31 | 0.47 | 0.83 | 0.97 | 6.27 | 1.35 | 0.25 | 0.9 | 2.16 | 0.46 | 0.81 | 0.11 |  |  |  |  | 
COC(=O)[C@@H](NC(=O)c1ccc([N+](=O)[O-])cc1[18F])C(C)C | 0.27 | 1.13 | 0.17 | 1.39 | 1.48 | 8.6 | 0.31 | 0.69 | 0.08 | 15.9 | 0.29 | 0.51 | 17.9 | 2.18 | 1.94 | 0.19 | 2.11 | Stable | 2.09 | 2.91 | Drug uptake (Femur [18]): 1.6 %ID; Drug uptake (Femur [19]): 2.01 %ID; Drug uptake (Femur [20]): 2.23 %ID
CC(C)[C@H](NC(=O)c1ccc([N+](=O)[O-])cc1[18F])C(=O)O | 0.77 | 0.6 | 0.03 | 1.74 | 1.04 | 3.35 | 0.24 | 0.15 | 0.05 | 6.54 | 0.3 | 0.31 | 11.9 | 1.27 | 1.38 | 0.06 | 3.38 | Stable | 2.47 | 2.32 | Drug uptake (Femur [18]): 3.61 %ID; Drug uptake (Femur [19]): 2.15 %ID; Drug uptake (Femur [20]): 4.02 %ID
